In brackets after ≈: the same amount, converted by molar mass.
Experiments:
Staphylococcus aureus [1] = test: Antibacterial activity against 10^5 CFU/mL Staphylococcus aureus MTCC 96 after 24 hrs by disc diffusion technique; type: functional
Summary of the method: (§1)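 Disc diffusion on Mueller–Hinton agar poured 5 mm deep. The surface was swabbed with a 10⁵ CFU/mL […] suspension. Filter-paper discs 6.25 mm in diameter were soaked in compound in DMSO and placed on the agar. Plates were incubated 24 h at 37 ± 1 °C, and the inhibition zone was measured in mm. A DMSO disc served as blank.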

Staphylococcus aureus [2] = test: Antibacterial activity against 10^5 CFU/mL Staphylococcus aureus MTCC 96 after 24 hrs by agar streak dilution method; type: functional; conditions: MTCC 96, 24 h
Summary of the method: (§2)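 Agar streak dilution. Stock 100 µg/mL in DMSO; graded amounts were mixed into molten nutrient agar and poured at 4–5 mm depth. Plates carried serial dilutions over […]. About 10⁵ CFU/mL of each bacterium was applied, and plates were incubated at 37 ± 1 °C for 24 h. MIC was read from the dilution series.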

Bacillus cereus [3] = test: Antibacterial activity against 10^5 CFU/mL Bacillus cereus MTCC 619 after 24 hrs by disc diffusion technique; type: functional; summary of the method: as §1
Bacillus cereus [4] = test: Antibacterial activity against 10^5 CFU/mL Bacillus cereus MTCC 619 after 24 hrs by agar streak dilution method; type: functional; conditions: MTCC 619, 24 h; summary of the method: as §2
DU-145 = test: Cytotoxicity against […] human DU145 cells after 48 hrs by SRB assay; type: functional; conditions: DU-145, 48 h
Summary of the method: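 SRB assay in DU-145 cells grown in RPMI 1640 with 10% FBS and 2 mM L-glutamine. Cells were plated and held 24 h before addition of four 10-fold concentrations. After 48 h, cells were TCA-fixed, stained with 0.4% SRB and read at 540 nm. GI50, TGI and LC50 were derived against time-zero and control wells; each value is the mean of three experiments.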

Escherichia coli [5] = test: Antibacterial activity against 10^5 CFU/mL Escherichia coli MTCC 739 after 24 hrs by disc diffusion technique; type: functional; summary of the method: as §1
Escherichia coli [6] = test: Antibacterial activity against 10^5 CFU/mL Escherichia coli MTCC 739 after 24 hrs by agar streak dilution method; type: functional; conditions: MTCC 739, 24 h; summary of the method: as §2
Pseudomonas aeruginosa [7] = test: Antibacterial activity against 10^5 CFU/mL Pseudomonas aeruginosa MTCC 741 after 24 hrs by disc diffusion technique; type: functional; summary of the method: as §1
Pseudomonas aeruginosa [8] = test: Antibacterial activity against 10^5 CFU/mL Pseudomonas aeruginosa MTCC 741 after 24 hrs by agar streak dilution method; type: functional; conditions: MTCC 741, 24 h; summary of the method: as §2
Klebsiella pneumoniae [9] = test: Antibacterial activity against 10^5 CFU/mL Klebsiella pneumoniae MTCC 109 after 24 hrs by disc diffusion technique; type: functional; summary of the method: as §1
Klebsiella pneumoniae [10] = test: Antibacterial activity against 10^5 CFU/mL Klebsiella pneumoniae MTCC 109 after 24 hrs by agar streak dilution method; type: functional; conditions: MTCC 109, 24 h; summary of the method: as §2
Salmonella typhi [11] = test: Antibacterial activity against 10^5 CFU/mL Salmonella typhi MTCC 733 after 24 hrs by disc diffusion technique; type: functional, Salmonella enterica subsp. enterica serovar Typhi
Summary of the method: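 Disc diffusion. Mueller-Hinton agar autoclaved 120 °C 30 min, poured 5 mm deep. Surface swabbed with 10⁵ CFU/mL suspension […]. 6.25 mm filter-paper discs soaked in compound in DMSO; DMSO-only disc as blank. Incubated 37 ± 1 °C, 24 h for bacteria or 48 h for fungi. Ciprofloxacin and ketoconazole discs as reference drugs. Inhibition zone measured in mm.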

Salmonella typhi [12] = test: Antibacterial activity against 10^5 CFU/mL Salmonella typhi MTCC 733 after 24 hrs by agar streak dilution method; type: functional, Salmonella enterica subsp. enterica serovar Typhi; conditions: Salmonella enterica, MTCC 733, 24 h
Proteus vulgaris [13] = test: Antibacterial activity against 10^5 CFU/mL Proteus vulgaris MTCC 1771 after 24 hrs by disc diffusion technique; type: functional; summary of the method: as §1
Proteus vulgaris [14] = test: Antibacterial activity against 10^5 CFU/mL Proteus vulgaris MTCC 1771 after 24 hrs by agar streak dilution method; type: functional; conditions: MTCC 1771, 24 h; summary of the method: as §2
Shigella flexneri [15] = test: Antibacterial activity against 10^5 CFU/mL Shigella flexneri MTCC 1457 after 24 hrs by disc diffusion technique; type: functional; summary of the method: as §1
Shigella flexneri [16] = test: Antibacterial activity against 10^5 CFU/mL Shigella flexneri MTCC 1457 after 24 hrs by agar streak dilution method; type: functional; conditions: MTCC 1457, 24 h; summary of the method: as §2
Aspergillus niger [17] = test: Antifungal activity against 10^5 CFU/mL Aspergillus niger MTCC 282 after 48 hrs by disc diffusion technique; type: functional
Aspergillus niger [18] = test: Antifungal activity against 10^5 CFU/mL Aspergillus niger MTCC 282 after 48 hrs by agar streak dilution method; type: functional; conditions: MTCC 282, 48 h
Summary of the method: (§3)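 Agar streak dilution for fungi. Stock 100 µg/mL in DMSO; graded amounts were mixed into molten Sabouraud dextrose agar and poured at 4–5 mm depth. Serial dilutions ran over […]. About 10⁵ CFU/mL inoculum was applied, with incubation at 37 ± 1 °C for 48 h. MIC was read from the dilution series.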

Aspergillus fumigatus [19] = test: Antifungal activity against 10^5 CFU/mL Aspergillus fumigatus MTCC 343 after 48 hrs by disc diffusion technique; type: functional
Aspergillus fumigatus [20] = test: Antifungal activity against 10^5 CFU/mL Aspergillus fumigatus MTCC 343 after 48 hrs by agar streak dilution method; type: functional; conditions: MTCC 343, 48 h; summary of the method: as §3
Aspergillus clavatus [21] = test: Antifungal activity against 10^5 CFU/mL Aspergillus clavatus MTCC 1323 after 48 hrs by disc diffusion technique; type: functional
Aspergillus clavatus [22] = test: Antifungal activity against 10^5 CFU/mL Aspergillus clavatus MTCC 1323 after 48 hrs by agar streak dilution method; type: functional; conditions: MTCC 1323, 48 h; summary of the method: as §3
Candida albicans [23] = test: Antifungal activity against 10^5 CFU/mL Candida albicans MTCC 183 after 48 hrs by disc diffusion technique; type: functional
Candida albicans [24] = test: Antifungal activity against 10^5 CFU/mL Candida albicans MTCC 183 after 48 hrs by agar streak dilution method; type: functional; conditions: MTCC 183, 48 h; summary of the method: as §3

| SMILES | inhibition zone (IZ) (Staphylococcus aureus [1]) [mm] | MIC (Staphylococcus aureus [2]) [mg/L] | inhibition zone (IZ) (Bacillus cereus [3]) [mm] | MIC (Bacillus cereus [4]) [mg/L] | GI50 (DU-145) [µM] | LC50 (concentration giving 50% net cell kill relative to time zero) (DU-145) [µM] | TGI (DU-145) [µM] | inhibition zone (IZ) (Escherichia coli [5]) [mm] | MIC (Escherichia coli [6]) [mg/L] | inhibition zone (IZ) (Pseudomonas aeruginosa [7]) [mm] | MIC (Pseudomonas aeruginosa [8]) [mg/L] | inhibition zone (IZ) (Klebsiella pneumoniae [9]) [mm] | MIC (Klebsiella pneumoniae [10]) [mg/L] | inhibition zone (IZ) (Salmonella typhi [11]) [mm] | MIC (Salmonella typhi [12]) [mg/L] | inhibition zone (IZ) (Proteus vulgaris [13]) [mm] | MIC (Proteus vulgaris [14]) [mg/L] | inhibition zone (IZ) (Shigella flexneri [15]) [mm] | MIC (Shigella flexneri [16]) [mg/L] | inhibition zone (IZ) (Aspergillus niger [17]) [mm] | other results |
| --- | --- | --- | --- | --- | --- | --- | --- | --- | --- | --- | --- | --- | --- | --- | --- | --- | --- | --- | --- | --- | --- |
| N#Cc1ccc(Nc2nc(Oc3ccnc4ccccc34)nc(N3CCN(c4ncccn4)CC3)n2)cc1C(F)(F)F | 21 | 100 (≈ 175 µM) | 21 | 50 (≈ 87.6 µM) | 85.2 | > 100 | > 100 | 18 | 100 (≈ 175 µM) | 16 | 100 (≈ 175 µM) | 17 | 100 (≈ 175 µM) | 16 | 100 (≈ 175 µM) | 18 | 100 (≈ 175 µM) | 17 | 100 (≈ 175 µM) | 11 | MIC (Aspergillus niger [18]): 100 mg/L (≈ 175 µM); inhibition zone (IZ) (Aspergillus fumigatus [19]): 13 mm; MIC (Aspergillus fumigatus [20]): 100 mg/L (≈ 175 µM); inhibition zone (IZ) (Aspergillus clavatus [21]): 11 mm; MIC (Aspergillus clavatus [22]): 100 mg/L (≈ 175 µM); inhibition zone (IZ) (Candida albicans [23]): 13 mm; MIC (Candida albicans [24]): 100 mg/L (≈ 175 µM) |
| N#Cc1ccc(Nc2nc(Oc3ccnc4ccccc34)nc(N3CCN(Cc4ccccc4)CC3)n2)cc1C(F)(F)F | 22 | 100 (≈ 172 µM) | 22 | 100 (≈ 172 µM) | > 100 | > 100 | > 100 | 14 | 100 (≈ 172 µM) | 15 | 100 (≈ 172 µM) | <10 | 100 (≈ 172 µM) | 14 | 100 (≈ 172 µM) | 16 | 100 (≈ 172 µM) | 11 | 100 (≈ 172 µM) | <10 | MIC (Aspergillus niger [18]): 100 mg/L (≈ 172 µM); inhibition zone (IZ) (Aspergillus fumigatus [19]): <10 mm; MIC (Aspergillus fumigatus [20]): 100 mg/L (≈ 172 µM); inhibition zone (IZ) (Aspergillus clavatus [21]): 12 mm; MIC (Aspergillus clavatus [22]): 100 mg/L (≈ 172 µM); inhibition zone (IZ) (Candida albicans [23]): <10 mm; MIC (Candida albicans [24]): 100 mg/L (≈ 172 µM) |
| N#Cc1ccc(Nc2nc(Oc3ccnc4ccccc34)nc(N3CCC(Cc4ccccc4)CC3)n2)cc1C(F)(F)F | 24 | 100 (≈ 172 µM) | 22 | 50 (≈ 86 µM) | > 100 | > 100 | > 100 | 14 | 100 (≈ 172 µM) | 19 | 100 (≈ 172 µM) | 16 | 100 (≈ 172 µM) | 16 | 100 (≈ 172 µM) | 17 | 100 (≈ 172 µM) | 14 | 100 (≈ 172 µM) | <10 | MIC (Aspergillus niger [18]): 100 mg/L (≈ 172 µM); inhibition zone (IZ) (Aspergillus fumigatus [19]): <10 mm; MIC (Aspergillus fumigatus [20]): 100 mg/L (≈ 172 µM); inhibition zone (IZ) (Aspergillus clavatus [21]): 14 mm; MIC (Aspergillus clavatus [22]): 100 mg/L (≈ 172 µM); inhibition zone (IZ) (Candida albicans [23]): 15 mm; MIC (Candida albicans [24]): 100 mg/L (≈ 172 µM) |
| N#Cc1ccc(Nc2nc(Oc3ccnc4ccccc34)nc(N3CCN(C(c4ccccc4)c4ccccc4)CC3)n2)cc1C(F)(F)F | 21 | 50 (≈ 75.9 µM) | 22 | 25 (≈ 38 µM) | > 100 | > 100 | > 100 | 19 | 100 (≈ 152 µM) | 19 | 100 (≈ 152 µM) | 17 | 100 (≈ 152 µM) | 19 | 100 (≈ 152 µM) | 19 | 100 (≈ 152 µM) | 21 | 100 (≈ 152 µM) | 14 | MIC (Aspergillus niger [18]): 100 mg/L (≈ 152 µM); inhibition zone (IZ) (Aspergillus fumigatus [19]): 20 mm; MIC (Aspergillus fumigatus [20]): 100 mg/L (≈ 152 µM); inhibition zone (IZ) (Aspergillus clavatus [21]): 16 mm; MIC (Aspergillus clavatus [22]): 100 mg/L (≈ 152 µM); inhibition zone (IZ) (Candida albicans [23]): 15 mm; MIC (Candida albicans [24]): 100 mg/L (≈ 152 µM) |
| N#Cc1ccc(Nc2nc(Oc3ccnc4ccccc34)nc(N3CCN(C(c4ccccc4)c4ccc(Cl)cc4)CC3)n2)cc1C(F)(F)F (stereo not given) | 25 | 12.5 (≈ 18 µM) | 25 | 12.5 (≈ 18 µM) | > 100 | > 100 | > 100 | 23 | 50 (≈ 72.1 µM) | 24 | 12.5 (≈ 18 µM) | 25 | 12.5 (≈ 18 µM) | 25 | 25 (≈ 36.1 µM) | 27 | 6.25 (≈ 9.02 µM) | 22 | 25 (≈ 36.1 µM) | 25 | MIC (Aspergillus niger [18]): 25 mg/L (≈ 36.1 µM); inhibition zone (IZ) (Aspergillus fumigatus [19]): 26 mm; MIC (Aspergillus fumigatus [20]): 25 mg/L (≈ 36.1 µM); inhibition zone (IZ) (Aspergillus clavatus [21]): 25 mm; MIC (Aspergillus clavatus [22]): 50 mg/L (≈ 72.1 µM); inhibition zone (IZ) (Candida albicans [23]): 25 mm; MIC (Candida albicans [24]): 25 mg/L (≈ 36.1 µM) |
